Shown are actives, neighbours in structure and some others; about 2.7% of the full set was active somewhere.
PfM18AAP inh: PfM18AAP inhibitors, malaria aminopeptidase, primary screen, biochemical, QFRET, recombinant enzyme; H-Glu-NHMec fluorogenic cleavage; inhibition, % at 7.35 µM; M18 aspartyl aminopeptidase (Plasmodium falciparum 3D7); actives 1.2% (n = 290,000);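 active = inhibition above the campaign mean inhibition over all tested compounds plus 3 SD, cut at about 28% in these data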;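 also: 0% = plate median of test compound wells and 100% = 2 mM ZnCl2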
VIM-2 inhibitor: VIM-2 metallo-beta-lactamase inhibitors, primary screen, biochemical, epi-absorbance readout, Pseudomonas aeruginosa enzyme; actives 0.89% (n = 290,000); inhibition, % at 5.6 µM; purified VIM-2, nitrocefin hydrolysis, epi-absorbance fluorescence; AID 1527, 2009;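 active = inhibition above the mean of all tested compounds plus 3 SD, cutoff set per screening run, cut at about 7.5% in these data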;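 also: red hydrolysis product quenches plate fluorescence so inhibitors raise well fluorescence; 0% = enzyme with DMSO and 100% = DMSO without enzyme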
IMP-1 inh-1: IMP-1 metallo-beta-lactamase inhibitors, primary screen, biochemical, epi-absorbance readout, Pseudomonas aeruginosa enzyme; metallo-beta-lactamase IMP-1 (Pseudomonas aeruginosa); purified IMP-1, nitrocefin hydrolysis, epi-absorbance fluorescence; inhibition, % at 5.6 µM; actives 0.45% (n = 290,000);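 active = inhibition above the mean plus 3 SD of all compounds in the same screening run, cut at about 4.5% in these data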;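 also: 0% = IMP-1 with DMSO and 100% = DMSO wells lacking enzyme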
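system = purified recombinant IMP-1 beta-lactamase | amount = 0.2 nM IMP-1, as dispensed | medium = HEPES buffer pH 7.1 with ZnSO4 and Brij 35 | times = 25 °C, 15 min preincubation, 25 min reaction | detection = plate fluorescence quenching by hydrolysis product, ex 480/em 530 nm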
Fh CTSL1 inh: Fasciola hepatica cathepsin L1 inhibitors, primary screen, counter-screen for PFM18AAP inhibitor project, biochemical, QFRET, fluorogenic peptide substrate | actives 0.49% (n = 300,000) | AID 1906, 2009 | inhibition, % at 5.96 µM | recombinant F. hepatica cathepsin L1, Z-Leu-Arg-MCA fluorescence;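 active = inhibition above the mean of all tested compounds plus 3 SD, set per screening campaign, cut at about 17% in these data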;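 also: 0% = plate median of test compound wells and 100% = 1 µM Z-Phe-Ala-diazomethylketone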
IMP-1 inh-2: IMP-1 metallo-beta-lactamase inhibitors, confirmation, selectivity assay for selective VIM-2 inhibitor project, biochemical, epi-absorbance readout, triplicate; shares compounds with VIM-2 inhibitor; inhibition, % at 5.6 µM; purified IMP-1, nitrocefin hydrolysis, epi-absorbance fluorescence; 1,300 tested, under 10 active; call rule not given here;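 also: 0% = enzyme with vehicle and 100% = vehicle without enzyme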
VIM-2 FRET ctr: VIM-2 inhibitors in FRET format, confirmation, artefact control for selective VIM-2 inhibitor project, biochemical, epi-absorbance artifact exclusion. inhibition, % at 5.6 µM. shares compounds with VIM-2 inhibitor. purified VIM-2, CCF2 FRET substrate hydrolysis. AID 1857, 2009. actives 23% (n = 1,300);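 active = inhibition above the mean of all tested compounds plus 3 SD, cut at about 19% in these data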;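 also: 0% = VIM-2 plus DMSO and 100% = no enzyme wells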
TEM-1 counter: TEM-1 serine beta-lactamase inhibitors, counter-screen for VIM-2 inhibitor project, biochemical, epi-absorbance, HTS | Purified TEM-1, nitrocefin hydrolysis, epi-absorbance fluorescence | actives 3% (n = 1,300) | shares compounds with VIM-2 inhibitor | inhibition, % at 5.6 µM;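 active = inhibition above that campaign's mean inhibition plus 3 SD, cut at about 0.46% in these data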;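 also: 0% = TEM-1 with DMSO and 100% = TEM-1 with 100 µM potassium clavulanate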
Target sequence (P62593 whole entry, looked up): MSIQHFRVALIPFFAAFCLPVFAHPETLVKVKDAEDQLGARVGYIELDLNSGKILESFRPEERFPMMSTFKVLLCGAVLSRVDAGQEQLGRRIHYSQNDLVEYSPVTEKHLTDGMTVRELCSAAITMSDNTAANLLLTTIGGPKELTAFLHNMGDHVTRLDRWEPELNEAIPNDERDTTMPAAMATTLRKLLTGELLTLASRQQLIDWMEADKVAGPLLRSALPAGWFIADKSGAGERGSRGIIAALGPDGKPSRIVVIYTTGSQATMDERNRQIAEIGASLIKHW
VIM-2 confirm 2: VIM-2 metallo-beta-lactamase inhibitors, confirmation, biochemical, epi-absorbance, hits shared with IMP-1 screen; shares compounds with VIM-2 inhibitor; purified VIM-2, nitrocefin hydrolysis; inhibition, % at 5.6 µM; actives 96% (n = 1,300); AID 2187, 2009;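 active = inhibition of the VIM-2 beta-lactamase enzyme above about 11% from the earlier first-round screen, limit read from the data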;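 also: 0% = VIM-2 with DMSO and 100% = buffer wells without enzyme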
Active calls of the source: *; / = no result shown.

SMILES | PfM18AAP inh | VIM-2 inhibitor | IMP-1 inh-1 | Fh CTSL1 inh | IMP-1 inh-2 | VIM-2 FRET ctr | TEM-1 counter | VIM-2 confirm 2
Cc1ccc(S(=O)(=O)NC(CC(C)C)C(=O)NCc2ccco2)cc1 (configuration not stated) | -3 | 2 | 0 | 13 | / | / | / | /
CCn1ncc(Br)c1C(=O)Nc1ccc(F)c([N+](=O)[O-])c1 | 10 | -1 | 0 | -2 | / | / | / | /
CC(NC(=O)CCN1C(=O)c2ccccc2C1=O)c1ccccc1 (configuration not stated) | 2 | 2 | -1 | 1 | / | / | / | /
NS(=O)(=O)c1ccc(NC(=O)NC2CCCCC2)cc1 | -6 | -4 | -4 | 1 | / | / | / | /
CCCN1CCN(C(=O)Cn2nc(CC)n3c(cc4sccc43)c2=O)CC1 | 0 | 33* | -1 | -1 | -2 | 0 | -7 | 39*
O=C(COc1ccc2c3c(c(=O)oc2c1)CCC3)NCc1cccnc1 | 4 | 17* | -3 | 2 | -3 | -1 | -6 | 27*
COc1ccc(/C=N/NC(=S)Nc2cccc(C(=O)O)c2)cc1OC | 25 | 13* | -3 | 1 | -2 | 5 | -3 | 5
Cc1nn(Cc2ccccc2)c(Cl)c1/C=C1\NC(=S)NC1=O | 2 | 1 | -1 | -1 | / | / | / | /
Cc1ccc(NC(=O)c2cccs2)cc1 | 2 | -1 | -3 | 3 | / | / | / | /
Cc1nccc(-c2ccc(-n3cnc4ccccc43)cc2)n1 | 0 | 17* | 0 | 4 | -3 | -2 | -6 | 33*
Cc1ccccc1OCC(=O)Nc1ccccc1N1CCC(C)CC1 | -1 | -1 | -1 | -1 | / | / | / | /
O=c1[nH]c2cc3c(cc2cc1CN(Cc1cccnc1)C(=S)NCc1ccco1)OCCO3 | 2 | 18* | -2 | 9 | -3 | -5 | -8 | 4
CCN(CC)CCCNC(=O)c1cc2c(=O)n(CC)c3ccccc3c2s1 | 5 | 14* | -2 | 3 | -2 | 1 | -5 | 21*
c1cc(C(c2nnnn2C2CCCC2)N2CCOCC2)ccn1 (configuration not stated) | -13 | -2 | -2 | -1 | / | / | / | /
O=C(N/C(=C\c1ccccc1)C(=O)N1CCOCC1)c1cccc(Br)c1 | 10 | -1 | -3 | -1 | / | / | / | /
C[n+]1ccc(/C=N/Nc2nc(Cl)c(C#N)c(Cl)c2Cl)cc1 | 4 | 43* | -8 | 4 | -9 | 34* | -13 | 53*
Cc1c(C)c2ccc(OCC(=O)NCCCn3ccnc3)cc2oc1=O | -6 | 21* | 0 | -1 | -4 | -1 | -6 | 32*
Cc1nn(-c2ccccc2)c(Cl)c1/C=C1\N=C(c2ccccc2)OC1=O | -1 | -1 | -3 | / | / | / | / | /
Cc1ccc(S(=O)(=O)Nc2nc(C)cc(NCCN)n2)cc1 | 4 | -3 | -2 | 0 | / | / | / | /
Cc1ccc(C(=O)NCC(=O)OCCOc2ccccc2Cl)cc1 | / | / | / | -5 | / | / | / | /
CCN(CC)C(=O)CSc1nnc2c3ccccc3n(C)c2n1 | 1 | 14* | -6 | 1 | -3 | 0 | -5 | 24*
CCC(c1n[nH]c(=S)n1-c1ccccc1)N(C)C (configuration not stated) | 31* | 17* | -6 | 0 | -3 | 34* | -4 | 26*
COc1ccc(-c2nnc3sc(CCN4C(=O)c5ccccc5C4=O)nn23)cc1 | -3 | 18* | -2 | 1 | -2 | -3 | -3 | 4
C=CCOc1ccc(/C=C/C(=O)OCC(=O)N(C)CC(=O)Nc2ccccc2Cl)cc1 | / | / | / | -2 | / | / | / | /
CCOC(=O)C1CCCN(S(=O)(=O)c2cccc3cccnc23)C1 (configuration not stated) | 2 | -1 | -3 | 0 | / | / | / | /
SMILES | PfM18AAP inh | VIM-2 inhibitor | IMP-1 inh-1 | Fh CTSL1 inh | IMP-1 inh-2 | VIM-2 FRET ctr | TEM-1 counter | VIM-2 confirm 2
NC(=O)SC/C(=N\S(=O)(=O)c1ccccc1)Nc1ccccc1 | -16 | -3 | -3 | 6 | / | / | / | /
Cc1ccc(C)c(N2N=C(C(=O)NCCN3C(=O)S/C(=C\c4cccnc4)C3=O)CCC2=O)c1 | / | / | / | 6 | / | / | / | /
COC(=O)c1cn(C(=O)c2cccc(C)c2)c2ccccc12 | -1 | -3 | -1 | 1 | / | / | / | /
CCN1CCN(c2ccc(NC(=O)c3ccc(Cl)c(N4CCCC4=O)c3)cc2)CC1 | -9 | 26* | -4 | 0 | -2 | -1 | -5 | 42*
COc1ccc(/C=C2/Sc3ccc(C(=O)NCCCN4CCOCC4)cc3NC2=O)cc1OC | 8 | 22* | -4 | 12 | -4 | 19* | -13 | 25*
COC(=O)c1ccc(CN2CCCC(CO)(Cc3ccccc3F)C2)cc1 (configuration not stated) | 10 | -4 | -2 | 3 | / | / | / | /
COc1ccccc1N1CC(O)=C(c2nc3ccccc3c(=O)[nH]2)C1=N | -1 | 15* | -3 | 3 | -4 | -6 | -9 | 23*
CCN1/C(=C\C=C(C(C)=O)C(C)=O)Sc2ccccc21 | 3 | 1 | -3 | 11 | / | / | / | /
CCOC(=O)c1cnc2c(C(F)(F)F)cccc2c1NCCCN1CCOCC1 | -15 | 20* | 0 | 2 | -3 | 1 | -6 | 27*
O=C(NC(=S)NCC1CCCO1)c1ccccc1Br (configuration not stated) | -12 | 28* | -1 | -1 | -3 | 52* | -4 | 36*
CN(C)CCCN1C(=O)c2cccc3c(Br)ccc(c23)C1=O | -2 | 12* | -1 | 5 | -2 | 0 | -6 | 18*
COc1ccc(CN(C(=O)COc2ccccc2)c2ccccc2C(=O)O)cc1 | 4 | -2 | -3 | -3 | / | / | / | /
CCN1CCN(C(=O)CCc2nc3ccccc3c(=O)[nH]2)CC1 | 6 | 21* | 0 | -3 | -3 | -2 | -5 | 43*
CCc1cc2c(CN3CCN(CC)CC3)cc(=O)oc2cc1O | -10 | 21* | 0 | 1 | -4 | -22 | -6 | 25*
NNC(=S)Nc1cccc(-c2n[nH]c(=S)o2)c1 | 10 | 15* | -2 | 3 | -4 | 18* | -9 | 9.2*
CCN(CC)C(=O)c1cc2c(=O)n3cccc(C)c3nc2s1 | -1 | 16* | -2 | 6 | -4 | -10 | -3 | 20*
O=C(COc1ccc2c3c(c(=O)oc2c1)CCCC3)NCCCn1ccnc1 | 0 | 30* | -1 | -1 | -1 | -5 | 1.4* | 41*
CC(Oc1cc2oc(=O)c3c(c2cc1Cl)CCCC3)C(=O)NCc1cccnc1 (configuration not stated) | -4 | 7 | -1 | 2 | / | / | / | /
CCN(CC)C(C)C(=O)NCC1(c2ccccc2)CCOCC1 (configuration not stated) | -10 | -4 | -2 | -1 | / | / | / | /

Compound activity: PubChem BioAssay, The Scripps Research Institute Molecular Screening Center
